In brackets after ≈: the same amount, converted by molar mass. Activity calls are given as the source filed them. The calls are words filed in the database; no cut-off is given here.
Columns and labels:
Mus musculus [1] = assay: Acceleration of wound healing in methicillin-resistant Staphylococcus aureus USA300 infected in Balb/c mouse model assessed as reduction in pro-inflammatory cytokines level in skin wounds administered topically twice daily 2 days post infection and measured after 5 days post compound treatment; assay type: functional, organism-based; conditions: time 5.0 day
Procedure, shortened: (§1)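 Mice had two 6-mm dorsal excisional wounds, each infected with 20 μL of 4.2×10^9 CFU/mL MRSA USA300 and covered with Tegaderm. Treatment began 2 days after infection (n=5 per group): 2% compound in petroleum jelly applied topically twice daily for 5 days. Right-wound homogenates in PBS were centrifuged, supernatants pooled per group, and protein normalised by BCA. Cytokines were measured by mouse cytokine array (pg/mL).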

Staphylococcus aureus [2] = assay: Downregulation of LukD protein expression in Staphylococcus aureus assessed as log2 of fold change in protein level measured after 2 hrs by LC-MS/MS analysis relative to control; assay type: functional
Procedure, shortened: (§2)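 S. aureus ATCC 25923 at OD600 0.6 was treated with compound or DMSO for 2 h at 37 °C, normalised to OD600 1.1, and washed in PBS. Cells were pressure-lysed in 100 mM ammonium bicarbonate, then acetone-precipitated, reduced with DTT, alkylated with iodoacetamide, and digested with trypsin/Lys-C. Peptides were desalted and run on LC-MS/MS. Label-free quantitation used proteins present in all 3 samples, filtered at p<0.05 against DMSO.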

Staphylococcus aureus [3] = assay: Upregulation of 23S rRNA (pseudouridine(1915)-N(3))-methyltransferase RImH expression in Staphylococcus aureus measured after 2 hrs by LC-MS/MS analysis; assay type: functional
Procedure, shortened: (§3)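 S. aureus ATCC 25923 at OD600 0.6 exposed to compound or DMSO control for 2 h at 37°C, normalized to OD600 1.1 and PBS-washed. Cells were pressure-cycling lysed in 100 mM ammonium bicarbonate, and 50 μg protein was acetone-precipitated, reduced and alkylated, then Trypsin/Lys-C digested and C18-desalted. About 1 μg peptides went to LC-MS/MS. Label-free quantitation kept proteins present in all 3 samples, filtered at p <0.05.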

Staphylococcus aureus [4] = assay: Upregulation of siderophore biosynthesis protein SbnF in Staphylococcus aureus measured after 2 hrs by LC-MS/MS analysis; assay type: functional; procedure, shortened: as §3
Staphylococcus aureus [5] = assay: Antibacterial activity against methicillin-resistant Staphylococcus aureus NRS 386 assessed as inhibition of bacterial growth incubated for 18 to 20 hrs by broth microdilution method; assay type: functional; conditions: time 18-20 hrs
Procedure, shortened: (§4)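 Broth microdilution per CLSI. Inoculum was set to 0.5 McFarland and diluted in CAMHB to about 5×10^5 CFU/mL. Serial dilutions of agent were incubated aerobically at 37 °C for 18–20 h. MIC was read visually as the lowest concentration with complete growth inhibition.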

Mus musculus [6] = assay: Acceleration of wound healing in methicillin-resistant Staphylococcus aureus USA300 infected Balb/c mouse model assessed as reduction in MCP-1 protein level in skin wounds administered topically twice daily 2 days post infection and measured after 5 days post compound treatment; assay type: functional, organism-based; conditions: time 5.0 day; procedure, shortened: as §1
Staphylococcus aureus [7] = assay: Upregulation of DefA protein expression in Staphylococcus aureus assessed as log2 of fold change in protein level measured after 2 hrs by LC-MS/MS analysis relative to control; assay type: functional; procedure, shortened: as §3
Staphylococcus aureus [8] = assay: Antibacterial activity against methicillin-resistant Staphylococcus aureus NRS 385 assessed as inhibition of bacterial growth incubated for 18 to 20 hrs by broth microdilution method; assay type: functional; conditions: time 18-20 hrs; procedure, shortened: as §4
Staphylococcus aureus [9] = assay: Downregulation of signal peptidase II protein expression in Staphylococcus aureus measured after 2 hrs by LC-MS/MS analysis; assay type: functional; procedure, shortened: as §3
Staphylococcus aureus [10] = assay: Antibacterial activity against methicillin-resistant Staphylococcus aureus NRS384 assessed as inhibition of bacterial growth incubated for 18 to 20 hrs by broth microdilution method; assay type: functional; conditions: time 18-20 hrs; procedure, shortened: as §4
Staphylococcus aureus [11] = assay: Upregulation of GpmA protein expression in Staphylococcus aureus assessed as log2 of fold change in protein level measured after 2 hrs by LC-MS/MS analysis relative to control; assay type: functional; procedure, shortened: as §3
[12] = Toxicity in Balb/c mouse infected with methicillin-resistant Staphylococcus aureus USA300 assessed as chronic inflammatory response administered topically twice daily 2 days post infection and measured after 5 days post compound treatment by H and E staining based histopathological analysis; conditions: in vivo, topical_or_ocular, 120 h, time 5 day
Procedure, shortened: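 MRSA USA300-infected punch wounds in mice, n=5. Topical 2% agent or petroleum jelly vehicle twice daily from day 2 for 5 days. The left wound was formalin-fixed, cut into 4-μm sections and H&E-stained. Whole slides were scanned and assessed by a board-certified veterinary pathologist for necrosis, inflammation, haemorrhage and related features.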

Staphylococcus aureus [13] = assay: Antibacterial activity against Staphylococcus aureus ATCC 25923 assessed as inhibition of bacterial growth incubated for 18 to 20 hrs by broth microdilution method; assay type: functional; conditions: time 18-20 hrs
Procedure, shortened: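 Broth microdilution per CLSI. Inoculum at 0.5 McFarland, diluted in cation-adjusted Mueller Hinton broth to about 5 × 10^5 CFU/mL. Serial compound dilutions incubated aerobically at 37° C for 18–20 hours. MIC taken as the lowest concentration completely inhibiting visible growth.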

Staphylococcus aureus [14] = assay: Antibacterial activity against methicillin-resistant Staphylococcus aureus NRS119 assessed as inhibition of bacterial growth incubated for 18 to 20 hrs by broth microdilution method; assay type: functional; conditions: time 18-20 hrs; procedure, shortened: as §4
Staphylococcus aureus [15] = assay: Upregulation of haptoglobin-binding heme uptake protein HarA expression in Staphylococcus aureus measured after 2 hrs by LC-MS/MS analysis; assay type: functional; procedure, shortened: as §3
Staphylococcus aureus [16] = assay: Downregulation of PyrF protein expression in Staphylococcus aureus assessed as log2 of fold change in protein level measured after 2 hrs by LC-MS/MS analysis relative to control; assay type: functional; procedure, shortened: as §2
Staphylococcus aureus [17] = assay: Downregulation of aureolysin protein expression in Staphylococcus aureus measured after 2 hrs by LC-MS/MS analysis; assay type: functional; procedure, shortened: as §2
Staphylococcus aureus [18] = assay: Downregulation of CDP-diacylglycerol-glycerol-3-phosphate-3-phosphatidyltransferase protein expression in Staphylococcus aureus measured after 2 hrs by LC-MS/MS analysis; assay type: functional; procedure, shortened: as §2
Staphylococcus aureus [19] = assay: Downregulation of LipA protein expression in Staphylococcus aureus assessed as log2 of fold change in protein level measured after 2 hrs by LC-MS/MS analysis relative to control; assay type: functional; procedure, shortened: as §2
Streptococcus pneumoniae = assay: Antibacterial activity against cephalosporin-resistant Streptococcus pneumoniae ATCC 51916 assessed as inhibition of bacterial growth incubated for 18 to 20 hrs by broth microdilution method; assay type: functional; conditions: time 18-20 hrs
Procedure, shortened: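 Broth microdilution per CLSI. S. pneumoniae was diluted to about 5×10^5 CFU/mL in TSB and incubated with serial dilutions of agent at 37 °C for 18–20 h under 5% CO2. MIC was read visually as the lowest concentration completely inhibiting growth.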

Staphylococcus aureus [20] = assay: Downregulation of sodium ABC transporter permease protein expression in Staphylococcus aureus measured after 2 hrs by LC-MS/MS analysis; assay type: functional; procedure, shortened: as §3
Staphylococcus aureus [21] = assay: Downregulation of carboxylesterase protein expression in Staphylococcus aureus measured after 2 hrs by LC-MS/MS analysis; assay type: functional; procedure, shortened: as §2
Staphylococcus aureus [22] = assay: Downregulation of SdrD protein expression in Staphylococcus aureus assessed as log2 of fold change in protein level measured after 2 hrs by LC-MS/MS analysis relative to control; assay type: functional; procedure, shortened: as §2
Staphylococcus aureus [23] = assay: Upregulation of ribonuclease HIII expression in Staphylococcus aureus measured after 2 hrs by LC-MS/MS analysis; assay type: functional; procedure, shortened: as §3
Enterococcus faecium = assay: Antibacterial activity against vancomycin-resistant Enterococcus faecium ATCC 700221 assessed as inhibition of bacterial growth incubated for 18 to 20 hrs by broth microdilution method; assay type: functional; conditions: time 18-20 hrs
Procedure, shortened: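 Broth microdilution per CLSI. Enterococci were diluted to about 5×10^5 CFU/mL in TSB and incubated aerobically with serial dilutions of agent at 37 °C for 18–20 h. MIC was read visually as the lowest concentration with no visible growth.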

For `CC1CC(C)CN(S(=O)(=O)c2ccc(C(=O)Nc3nnc(-c4ccc(C(F)(F)F)cc4)o3)cc2)C1` (stereo not given), the Activity (Mus musculus [1]) was “Active”, the log2FC (Staphylococcus aureus [2]) was -2 and the Activity (Staphylococcus aureus [3]) was “Active”. The Activity (Staphylococcus aureus [4]) was “Active”, the MIC (Staphylococcus aureus [5]) was 0.25 µg/mL (≈ 0.492 µM) and the Activity (Mus musculus [6]) was “Active”. The log2FC (Staphylococcus aureus [7]) was 2, the MIC (Staphylococcus aureus [8]) was 0.25 µg/mL (≈ 0.492 µM) and the Activity (Staphylococcus aureus [9]) was “Active”. The MIC (Staphylococcus aureus [10]) was 0.25 µg/mL (≈ 0.492 µM), the log2FC (Staphylococcus aureus [11]) was 2.2 and the Activity [12] was “Toxic”. For the same compound, the MIC (Staphylococcus aureus [13]) was 0.25 µg/mL (≈ 0.492 µM), the MIC (Staphylococcus aureus [14]) was 0.25 µg/mL (≈ 0.492 µM) and the Activity (Staphylococcus aureus [15]) was “Active”. For the same compound, the log2FC (Staphylococcus aureus [16]) was -2.2, the Activity (Staphylococcus aureus [17]) was “Active” and the Activity (Staphylococcus aureus [18]) was “Active”. For the same compound, the log2FC (Staphylococcus aureus [19]) was -2, the MIC (Streptococcus pneumoniae) was 0.06 µg/mL (≈ 0.118 µM) and the Activity (Staphylococcus aureus [20]) was “Active”. For the same compound, the Activity (Staphylococcus aureus [21]) was “Active”, the log2FC (Staphylococcus aureus [22]) was -2 and the Activity (Staphylococcus aureus [23]) was “Active”. For the same compound, the MIC (Enterococcus faecium) was 0.25 µg/mL (≈ 0.492 µM).

Source: ChEMBL document CHEMBL5154895, “Mechanistic Studies and In Vivo Efficacy of an Oxadiazole-Containing Antibiotic” (J Med Chem, 2022)
